ChEMBL document CHEMBL1137448, “Structure-activity studies on diphenylpyrazine derivatives: a novel class of prostacyclin receptor agonists” (Bioorg Med Chem, 2007)
One block for each molecule: values may come before it.

How the values were obtained:
[1] = AUC in cynomolgus monkey at 1 mg/kg, po; assay type: ADME, organism-based, Macaca fascicularis; design: dose 1 mg/kg, route oral; conditions: plasma
Procedure, shortened: (§1)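 Animals were acclimatized (rats >1 week, dogs and monkeys >3 weeks) at 21–25 °C and 45–65% humidity, and were not fasted. Dosing was iv or oral to groups of three. Venous blood was sampled predose and at 5, 15 and 30 min and 1–24 h into heparin. Plasma was spun at 3000 rpm for 15 min at 4 °C and analysed by LC-MS (APCI/ESI positive, SIM/SRM). Values are mean ± SD, n=3.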

[2] = AUC in Beagle dog at 1 mg/kg, iv; assay type: ADME, organism-based, Canis lupus familiaris; design: dose 1 mg/kg, route intravenous; conditions: plasma
Procedure, shortened: (§2)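 Compound given iv or po to non-fasted groups of three animals (acclimatized ≥1 week rats, ≥3 weeks dogs; fed standard diets, 21–25 °C). Venous blood at predose, 5, 15, 30 min, 1, 2, 4, 6, 8, 10, 24 h into heparinized tubes; plasma by centrifugation (3000 rpm, 15 min, 4 °C); drug measured by LC-MS (APCI or ESI positive, SIM/SRM). Values mean ± SD, n = 3.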

[3] = Cmax in Beagle dog at 3 mg/kg, po; assay type: ADME, organism-based, Canis lupus familiaris; design: dose 3 mg/kg, route oral; conditions: in vivo; procedure, shortened: as §1
[4] = Tmax in Sprague-Dawley rat at 10 mg/kg, po; assay type: ADME, organism-based; design: dose 10 mg/kg, route oral; conditions: in vivo; procedure, shortened: as §1
[5] = Tmax in cynomolgus monkey at 1 mg/kg, po; assay type: ADME, organism-based, Macaca fascicularis; design: dose 1 mg/kg, route oral; conditions: in vivo
Procedure, shortened: (§3)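 Compound given iv or orally to non-fasted animals, groups of three; dogs and monkeys acclimatised over 3 weeks at 21–25 °C, 45–65% humidity. Venous blood drawn into heparinised tubes before dosing and at 5, 15, 30 min and 1, 2, 4, 6, 8, 10, 24 h; plasma by centrifugation (3000 rpm, 15 min, 4 °C), drug quantified by HPLC-MS in SIM or SRM mode; mean ± SD, n = 3.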

[6] = Half life in Sprague-Dawley rat at 10 mg/kg, po; assay type: ADME, organism-based; design: dose 10 mg/kg, route oral; conditions: in vivo; procedure, shortened: as §1
Plasma = test: Inhibition of ADP-induced platelet aggregation in human platelet rich plasma
[7] = Half life in Sprague-Dawley rat at 3 mg/kg, iv; assay type: ADME, organism-based; design: dose 3 mg/kg, route intravenous; conditions: in vivo; procedure, shortened: as §1
[8] = Half life in Beagle dog at 1 mg/kg, iv; assay type: ADME, organism-based, Canis lupus familiaris; design: dose 1 mg/kg, route intravenous; conditions: in vivo; procedure, shortened: as §3
[9] = Half life in Beagle dog at 3 mg/kg, po; assay type: ADME, organism-based, Canis lupus familiaris; design: dose 3 mg/kg, route oral; conditions: in vivo; procedure, shortened: as §1
[10] = Cmax in Sprague-Dawley rat at 10 mg/kg, po; assay type: ADME, organism-based; design: dose 10 mg/kg, route oral; conditions: in vivo; procedure, shortened: as §1
[11] = AUC in Sprague-Dawley rat at 3 mg/kg, iv; assay type: ADME, organism-based; design: dose 3 mg/kg, route intravenous; conditions: plasma; procedure, shortened: as §2
[12] = Cmax in cynomolgus monkey at 1 mg/kg, po; assay type: ADME, organism-based, Macaca fascicularis; design: dose 1 mg/kg, route oral; conditions: in vivo; procedure, shortened: as §3
[13] = AUC in Sprague-Dawley rat at 10 mg/kg, po; assay type: ADME, organism-based; design: dose 10 mg/kg, route oral; conditions: plasma; procedure, shortened: as §2
[14] = Tmax in Beagle dog at 3 mg/kg, po; assay type: ADME, organism-based, Canis lupus familiaris; design: dose 3 mg/kg, route oral; conditions: in vivo; procedure, shortened: as §1
[15] = Oral bioavailability in Beagle dog at 3 mg/kg; assay type: ADME, organism-based, Canis lupus familiaris; conditions: in vivo; procedure, shortened: as §1
[16] = Half life in cynomolgus monkey at 1 mg/kg, po; assay type: ADME, organism-based, Macaca fascicularis; design: dose 1 mg/kg, route oral; conditions: in vivo; procedure, shortened: as §3
[17] = AUC in Beagle dog at 3 mg/kg, po; assay type: ADME, organism-based, Canis lupus familiaris; design: dose 3 mg/kg, route oral; conditions: plasma; procedure, shortened: as §2
[18] = Oral bioavailability in Sprague-Dawley rat at 10 mg/kg; assay type: ADME, organism-based; conditions: in vivo; procedure, shortened: as §1

AUC [1]: 650 ng·h/mL
AUC [2]: 72500 ng·h/mL
Cmax [3]: 14900 ng/mL
Tmax [4]: 0.8 h
Tmax [5]: 2.3 h
half-life [6]: 3.6 h
IC50 (Plasma): 200 nM
half-life [7]: 4.9 h
half-life [8]: 5.9 h
half-life [9]: 6.2 h
Cmax [10]: 1900 ng/mL
AUC [11]: 5200 ng·h/mL
Cmax [12]: 110 ng/mL
AUC [13]: 17700 ng·h/mL
Tmax [14]: 0.8 h
bioavailability [15]: 80%
half-life [16]: 5.6 h
AUC [17]: 176000 ng·h/mL
bioavailability [18]: 102%
SMILES: CC(C)N(CCCCOCC(=O)O)c1cnc(-c2ccccc2)c(-c2ccccc2)n1

IC50 (Plasma): 2000 nM
SMILES: CN(CCc1cccc(OCC(=O)O)c1)c1cnc(-c2ccccc2)c(-c2ccccc2)n1

IC50 (Plasma): 17 nM
SMILES: CC#CCC(C)[C@H](O)/C=C/[C@@H]1[C@H]2c3cccc(CCCC(=O)O)c3O[C@H]2C[C@H]1O (stereo partly drawn) [BERAPROST SODIUM]

IC50 (Plasma): 5 nM
SMILES: CC#CCC(C)[C@H](O)/C=C/[C@@H]1[C@H]2C/C(=C/CCCC(=O)O)C[C@H]2C[C@H]1O (stereo partly drawn) [ILOPROST]

IC50 (Plasma): 6400 nM
SMILES: CC(C)N(CCCCOCC(=O)NS(C)(=O)=O)c1cnc(-c2ccccc2)c(-c2ccccc2)n1 [SELEXIPAG]
